Test results reported in ChEMBL document CHEMBL2321804, “Development of small-molecule P-gp inhibitors of the N-benzyl 1,4-dihydropyridine type: novel aspects in SAR and bioanalytical evaluation of multidrug resistance (MDR) reversal properties” (Bioorg Med Chem, 2013).
pIC50: −log10 of the molar value.

How the values were obtained:
[1] = molecular target: T1, ATP-dependent translocase ABCB1 (Homo sapiens, UniProt P08183); assay: Inhibition of human MDR1 expressed in mouse L5178Y cells assessed as […] by measuring fluorescence activity ratio at 10 uM preincubated for 10 mins measured after 40 mins relative to control; assay type: cell-based
In short: (§1)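 Transfected P-gp L5178Y subline and parental cells, 1 x 10^6/mL in serum-free McCoy's 5A, were preincubated 10 min at rt with inhibitor (DMSO stock 1.0 mg/mL). Rhodamine 123 followed (5 µL of 0.5 mM), 40 min at 37 °C, then two PBS washes. Flow cytometry on 1 x 10^4 cells. FAR = MDR/parental uptake, each normalised to its own untreated control.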

[2] = molecular target: T1, ATP-dependent translocase ABCB1; assay: Inhibition of human MDR1 expressed in mouse L5178Y cells assessed as […] by measuring fluorescence activity ratio at 1 uM preincubated for 10 mins measured after 40 mins relative to control; assay type: cell-based; in short: as §1
[3] = Cytotoxicity against mouse L5178Y cells assessed as cell viability at 10 uM after 24 hrs by MTT assay; assay type: cell-based; details: read-out: Activity
In short: (§2)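 Parental L5178Y mouse T-lymphoma cells and the human mdr1-transfected P-gp subline were kept in McCoy's 5A with 10% FCS, 2 mM L-glutamine and gentamicin, 37 °C, 5% CO2; the subline also got colchicine 60 ng/mL. Dihydropyridines were added at 1 to 80 µM final, 24 h at 37 °C. MTT was read at 560 nm after SDS/acetic acid/DMSO lysis. Triplicate runs.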

[4] = Cytotoxicity against mouse L5178Y cells expressing p-gp assessed as cell viability at 10 uM after 24 hrs by MTT assay; assay type: ADME, cell-based; details: read-out: Activity; in short: as §2
[5] = Cytotoxicity against mouse L5178Y cells assessed as cell viability at 2.5 uM after 24 hrs by MTT assay; assay type: cell-based; details: read-out: Activity; in short: as §2
[6] = Cytotoxicity against mouse L5178Y cells expressing p-gp assessed as cell viability at 2.5 uM after 24 hrs by MTT assay; assay type: ADME, cell-based; details: read-out: Activity; in short: as §2
[7] = molecular target: T1, ATP-dependent translocase ABCB1; assay: Inhibition of human MDR1 expressed mouse L5178Y cells assessed as reduction of liposomal daunorubicin IC50 for cytotoxicity at 2.5 uM after 24 hrs by MTT assay; assay type: cell-based
In short: (§3)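 Liposomal daunorubicin (DaunoXome) was tested in the P-gp overexpressing L5178Y subline after preincubation with inhibitor at 2.5 µM or higher levels, 24 h at 37 °C, 5% CO2. Readout was MTT, lysis, then A560. IC50 came from mean percent growth inhibition of triplicate runs.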

[8] = molecular target: T1, ATP-dependent translocase ABCB1; assay: Inhibition of human MDR1 expressed mouse L5178Y cells assessed as reduction of liposomal daunorubicin IC50 for cytotoxicity at 10 uM after 24 hrs by MTT assay; assay type: cell-based
[9] = molecular target: T1, ATP-dependent translocase ABCB1; assay: Inhibition of human MDR1 expressed mouse L5178Y cells assessed as reduction of liposomal daunorubicin IC50 for cytotoxicity at 5 to 10 uM after 24 hrs by MTT assay; assay type: cell-based; in short: as §3
[10] = molecular target: T1, ATP-dependent translocase ABCB1; assay: Inhibition of human MDR1 expressed mouse L5178Y cells assessed as reduction of liposomal daunorubicin IC50 for cytotoxicity at 1 uM after 24 hrs by MTT assay; assay type: cell-based; design: scale not given: the % may be the effect or the level left
[11] = molecular target: T1, ATP-dependent translocase ABCB1; assay: Inhibition of human MDR1 expressed mouse L5178Y cells assessed as reduction of daunorubicin IC50 for cytotoxicity at 5 to 10 uM after 24 hrs by MTT assay; assay type: cell-based
In short: (§4)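 Daunorubicin at 0.01 to 10 µM was combined with inhibitor at 2.5, 5 or 10 µM in the P-gp overexpressing L5178Y subline, 24 h at 37 °C, 5% CO2. Readout was MTT (4 h), SDS/acetic acid/DMSO lysis, A560. IC50 came from mean percent growth inhibition, n = 3.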

[12] = molecular target: T1, ATP-dependent translocase ABCB1; assay: Inhibition of human MDR1 expressed mouse L5178Y cells assessed as reduction of daunorubicin IC50 for cytotoxicity at 2.5 uM after 24 hrs by MTT assay; assay type: cell-based; design: scale not given: the % may be the effect or the level left; in short: as §4
[13] = tested on: L5178Y; assay: Cytotoxicity against mouse L5178Y cells expressing p-gp after 24 hrs by MTT assay; assay type: functional, cell-based
In short: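 Daunorubicin, 0.01 to 10 µM, was given to the P-gp expressing L5178Y subline (McCoy's 5A, 10% FCS, colchicine 60 ng/mL) in 96-well plates, 24 h at 37 °C, 5% CO2. MTT (5 mg/mL stock) was added for 4 h, cells were lysed 30 min in SDS/acetic acid/DMSO, and A560 was read. IC50 came from mean percent growth inhibition of triplicate runs.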

[14] = tested on: L5178Y; assay: Cytotoxicity against mouse L5178Y cells after 24 hrs by MTT assay; assay type: functional, cell-based
In short: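 Mouse T-lymphoma L5178Y parental cells and the mdr1-transfected L5178Y mdr subline were grown in McCoy's 5A with 10% FCS (mdr subline kept in colchicine 60 ng/mL). Compounds were tested at 1 to 80 µM final for 24 h at 37 °C in 5% CO2. MTT was added for 4 h, then SDS/acetic acid/DMSO lysis and A560 read-out. Run in triplicate.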

[15] = tested on: L5178Y; assay: Ratio of IC50 for mouse L5178Y cells expressing p-gp to IC50 for mouse L5178Y cells; assay type: functional
In short: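 Parental L5178Y and P-gp-expressing L5178Y mdr cells were exposed to daunorubicin at 0.01–10 µM plus P-gp inhibitor for 24 h at 37 °C in 5% CO2. Viability was read by MTT (4 h) with SDS/acetic acid/DMSO lysis and A560. IC50s came from mean percent growth inhibition in triplicate, and the ratio is the mdr-line IC50 over the parental IC50.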

T1 sequence (P08183 whole entry): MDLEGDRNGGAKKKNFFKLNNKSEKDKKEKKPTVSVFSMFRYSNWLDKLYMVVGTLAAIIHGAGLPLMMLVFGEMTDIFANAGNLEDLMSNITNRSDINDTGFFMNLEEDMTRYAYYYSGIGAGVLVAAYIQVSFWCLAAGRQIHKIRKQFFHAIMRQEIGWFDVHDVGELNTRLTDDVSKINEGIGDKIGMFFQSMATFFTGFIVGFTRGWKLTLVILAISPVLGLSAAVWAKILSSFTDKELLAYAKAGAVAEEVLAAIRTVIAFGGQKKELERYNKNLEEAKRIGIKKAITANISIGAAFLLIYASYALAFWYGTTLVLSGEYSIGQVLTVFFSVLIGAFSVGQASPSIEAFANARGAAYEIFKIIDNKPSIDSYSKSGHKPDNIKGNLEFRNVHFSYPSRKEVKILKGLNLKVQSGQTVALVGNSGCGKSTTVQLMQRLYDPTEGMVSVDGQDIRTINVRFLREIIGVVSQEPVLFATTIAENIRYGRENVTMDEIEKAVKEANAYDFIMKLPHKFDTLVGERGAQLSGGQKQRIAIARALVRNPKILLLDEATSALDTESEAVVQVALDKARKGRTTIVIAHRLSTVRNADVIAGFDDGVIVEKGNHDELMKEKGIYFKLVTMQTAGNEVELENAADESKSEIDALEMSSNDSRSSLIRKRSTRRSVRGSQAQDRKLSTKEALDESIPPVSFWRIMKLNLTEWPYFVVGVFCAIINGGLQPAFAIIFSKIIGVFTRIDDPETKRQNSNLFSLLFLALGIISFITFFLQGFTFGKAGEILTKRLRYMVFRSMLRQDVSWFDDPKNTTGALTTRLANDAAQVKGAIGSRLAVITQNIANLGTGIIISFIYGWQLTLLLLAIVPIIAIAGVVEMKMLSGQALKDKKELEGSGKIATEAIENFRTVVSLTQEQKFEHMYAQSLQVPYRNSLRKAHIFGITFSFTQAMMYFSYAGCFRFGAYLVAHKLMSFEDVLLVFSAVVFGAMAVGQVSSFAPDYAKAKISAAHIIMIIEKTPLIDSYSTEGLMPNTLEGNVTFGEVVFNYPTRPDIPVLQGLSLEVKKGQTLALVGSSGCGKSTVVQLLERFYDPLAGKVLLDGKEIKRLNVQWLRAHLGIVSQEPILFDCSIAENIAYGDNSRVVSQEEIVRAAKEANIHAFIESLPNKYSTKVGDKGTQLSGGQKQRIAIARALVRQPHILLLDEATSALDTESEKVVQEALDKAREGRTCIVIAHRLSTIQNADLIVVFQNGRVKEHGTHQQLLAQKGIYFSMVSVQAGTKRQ

RFU [1]	RFU [2]	SMILES	also measured
2.19	1.19	COC(=O)C1=CN(Cc2cccc3ccccc23)C=CC1c1ccccc1 (configuration not stated)	
2.74	1.28	CCOC(=O)C1=CN(Cc2cccc3ccccc23)C=CC1c1ccccc1 (configuration not stated)	
2.35	1.22	COC(=O)C1=CN(Cc2ccccc2)C=CC1c1cccc2ccccc12 (configuration not stated)	
3.45	1.43	CCOC(=O)C1=CN(Cc2ccccc2)C=CC1c1cccc2ccccc12 (configuration not stated)	
2.33	1.17	CCOC(=O)C1=CN(Cc2ccccc2)C=CC1c1cccc(C(F)(F)F)c1 (configuration not stated)	
1.88	1.11	COC(=O)C1=CN(Cc2ccccc2)C=CC1c1ccc(C)cc1 (configuration not stated)	
1.76	1.13	COC(=O)C1=CN(Cc2ccccc2)C=CC1c1ccccc1OC (configuration not stated)	
2.95	0.85	COC(=O)C1=CN(Cc2ccccc2)C=CC1c1ccc(OC)cc1 (configuration not stated)	
2.54	1.34	CCOC(=O)C1=CN(Cc2ccccc2)C=CC1c1ccc(C)cc1 (configuration not stated)	
2.38	1.18	CCOC(=O)C1=CN(Cc2ccccc2)C=CC1c1ccccc1OC (configuration not stated)	
3.13	1.52	CCOC(=O)C1=CN(Cc2ccccc2)C=CC1c1ccc(OC)cc1 (configuration not stated)	
3.97	1.82	COC(=O)C1=CN(Cc2ccccc2OC)C=CC1c1ccccc1 (configuration not stated)	
4.13	1.5	COC(=O)C1=CN(Cc2ccc(OC)cc2)C=CC1c1ccccc1 (configuration not stated)	
7.8	1.72	COC(=O)C1=CN(Cc2ccc(C)cc2)C=CC1c1ccccc1 (configuration not stated)	viability at 24 h, 10 µM [3]: 75%; viability at 24 h, 10 µM [4]: 75%; viability at 24 h, 2.5 µM [5]: 95%; viability at 24 h, 2.5 µM [6]: 81%; Activity [7]: Active; Activity [8]: Active
4.64	1.72	CCOC(=O)C1=CN(Cc2ccccc2OC)C=CC1c1ccccc1 (configuration not stated)	
4.89	1.32	CCOC(=O)C1=CN(Cc2ccc(OC)cc2)C=CC1c1ccccc1 (configuration not stated)	viability at 24 h, 10 µM [3]: 100%; viability at 24 h, 10 µM [4]: 85%; viability at 24 h, 2.5 µM [5]: 97%; Activity [9]: Active; Activity [10]: > 60%; Activity [7]: Active; Activity [8]: Active
7.8	2.54	CCOC(=O)C1=CN(Cc2ccc(C)cc2)C=CC1c1ccccc1 (configuration not stated)	Activity [8]: Active; Activity [11]: Active; Activity [12]: > 50%
1.39	1.12	COC(=O)C1=CN(Cc2ccccc2)C=CC1c1cccc(Cl)c1 (configuration not stated)	
1.22	1.05	COC(=O)C1=CN(Cc2ccccc2)C=CC1c1cccc(Br)c1 (configuration not stated)	
1.53	1.05	COC(=O)C1=CN(Cc2ccccc2)C=CC1c1cccc(C(F)(F)F)c1 (configuration not stated)	
2.67	1.25	CCOC(=O)C1=CN(Cc2ccccc2)C=CC1c1cccc(Cl)c1 (configuration not stated)	
2.76	1.27	CCOC(=O)C1=CN(Cc2ccccc2)C=CC1c1cccc(Br)c1 (configuration not stated)	
		COc1cccc2c1C(=O)c1c(O)c3c(c(O)c1C2=O)C[C@@](O)(C(C)=O)C[C@@H]3O[C@H]1C[C@H](N)[C@H](O)[C@H](C)O1 (stereo in doubt; form 1) [DAUNORUBICIN]	pIC50 [13]: 5.63; pIC50 [14]: 6.52
		COc1cccc2c1C(=O)c1c(O)c3c(c(O)c1C2=O)C[C@@](O)(C(C)=O)C[C@@H]3O[C@H]1C[C@H](N)[C@H](O)[C@H](C)O1 (stereo in doubt; form 2) [DAUNORUBICIN]	Ratio IC50 [15]: >10; pIC50 [13]: 5.11; pIC50 [14]: 6.14
2.94	0.89	COc1ccc(CCN(C)CCCC(C#N)(c2ccc(OC)c(OC)c2)C(C)C)cc1OC (configuration not stated) [VERAPAMIL]	
